Biological target: T1, Transient receptor potential cation channel subfamily V member 1 (Rattus norvegicus, UniProt O35433)
Test: Displacement of [3H]RTX from rat TRPV1 expressed in CHO cells
Type: cell-based
Conditions: cho; call rule not given here
Procedure, shortened: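 Competitive binding against [3H]RTX on rat TRPV1 heterologously expressed in CHO cells. Affinity reported as Ki (nM). Values are mean ± SEM from 3 or more experiments.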

T1 sequence (O35433 whole entry): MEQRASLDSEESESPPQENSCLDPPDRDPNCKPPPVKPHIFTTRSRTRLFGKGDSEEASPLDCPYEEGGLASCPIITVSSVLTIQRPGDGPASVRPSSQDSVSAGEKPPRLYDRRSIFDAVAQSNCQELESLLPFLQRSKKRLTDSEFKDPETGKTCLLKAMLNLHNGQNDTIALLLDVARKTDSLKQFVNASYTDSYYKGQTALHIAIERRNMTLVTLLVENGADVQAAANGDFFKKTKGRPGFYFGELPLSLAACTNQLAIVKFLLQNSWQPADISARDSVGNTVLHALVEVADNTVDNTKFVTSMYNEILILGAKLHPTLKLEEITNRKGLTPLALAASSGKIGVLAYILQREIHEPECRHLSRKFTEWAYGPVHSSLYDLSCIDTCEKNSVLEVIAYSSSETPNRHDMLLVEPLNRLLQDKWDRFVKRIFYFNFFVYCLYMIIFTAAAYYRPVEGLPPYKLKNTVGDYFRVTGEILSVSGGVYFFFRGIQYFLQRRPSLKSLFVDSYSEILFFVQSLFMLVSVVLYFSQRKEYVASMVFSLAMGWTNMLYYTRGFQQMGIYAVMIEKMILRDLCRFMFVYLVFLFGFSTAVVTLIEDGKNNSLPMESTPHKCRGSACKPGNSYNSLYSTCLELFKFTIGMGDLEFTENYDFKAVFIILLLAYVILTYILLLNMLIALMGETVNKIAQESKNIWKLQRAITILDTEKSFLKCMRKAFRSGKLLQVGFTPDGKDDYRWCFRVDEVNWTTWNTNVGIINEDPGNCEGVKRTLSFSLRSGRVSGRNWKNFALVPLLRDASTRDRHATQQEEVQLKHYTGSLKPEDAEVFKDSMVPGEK

| Structure (SMILES) | Ki |
| --- | --- |
| CC(C)(C)c1ccc(CNC(=O)C2(c3ccc(NS(C)(=O)=O)c(F)c3)CC2)cc1 | Not Active |

Same assay, conditions: read-out: Ki

| Structure (SMILES) | Ki [nM] |
| --- | --- |
| CC(C)(C)c1ccc(CNC(=O)C(C)(C)c2ccc(NS(C)(=O)=O)cc2)cc1 | 430 |
| COc1cc(C(C)(C)C(=O)NCc2ccc(C(C)(C)C)cc2)ccc1NS(C)(=O)=O | 414 |
| CC(NC(=O)Cc1ccc(C(C)(C)C)cc1)c1ccc(NS(C)(=O)=O)c(F)c1 (centres undefined) | 2100 |
| CC(C(=O)NCc1ccc(Br)cc1)c1ccc(NS(C)(=O)=O)c(F)c1 (centres undefined) | 412 |
| CC(C(=O)NCc1ccc(I)cc1)c1ccc(NS(C)(=O)=O)c(F)c1 (centres undefined) | 502 |
| COc1ccc(CNC(=O)C(C)c2ccc(NS(C)(=O)=O)c(F)c2)cc1 (centres undefined) | 7800 |
| Cc1ccc(CNC(=O)C(C)c2ccc(NS(C)(=O)=O)c(F)c2)cc1 (centres undefined) | 3100 |
| CC(C(=O)NCc1ccc(C2CC2)cc1)c1ccc(NS(C)(=O)=O)c(F)c1 (centres undefined) | 411 |
| CC(C(=O)NCc1ccc(C2C=CCC2)cc1)c1ccc(NS(C)(=O)=O)c(F)c1 (centres undefined) | 162 |
| CC(C(=O)NCc1ccc(C2CCCC2)cc1)c1ccc(NS(C)(=O)=O)c(F)c1 (centres undefined) | 93 |
| CC(C(=O)NCc1ccc(C2CCCCC2)cc1)c1ccc(NS(C)(=O)=O)c(F)c1 (centres undefined) | 138 |
| CC(C(=O)NCc1ccc(C(C)(C)C)cc1Br)c1ccc(NS(C)(=O)=O)c(F)c1 (centres undefined) | 47 |
| CC(C(=O)NCc1ccc(C(C)(C)C)cc1C#N)c1ccc(NS(C)(=O)=O)c(F)c1 (centres undefined) | 44 |
| Cc1ccc(CCCNC(=O)[C@@H](C)c2ccc(NS(C)(=O)=O)c(F)c2)cc1C | 257 |
| CC(C(=O)NCCC(c1ccccc1)c1ccccc1)c1ccc(NS(C)(=O)=O)c(F)c1 (centres undefined) | 130 |
| CC(C(=O)NCC1CC1(c1ccccc1)c1ccccc1)c1ccc(NS(C)(=O)=O)c(F)c1 (centres undefined) | 188 |
| CC(C(=O)NCCN(c1ccccc1)c1ccccc1)c1ccc(NS(C)(=O)=O)c(F)c1 (centres undefined) | 115 |
| Cc1ccc(C(CCNC(=O)C(C)c2ccc(NS(C)(=O)=O)c(F)c2)c2ccc(C)cc2)cc1 (centres undefined) | 96 |
| Cc1ccc(C(=CCNC(=O)C(C)c2ccc(NS(C)(=O)=O)c(F)c2)c2ccc(C)cc2)cc1 (centres undefined) | 30.9 |
| CC(C(=O)NCCC(c1ccc(F)cc1)c1ccc(F)cc1)c1ccc(NS(C)(=O)=O)c(F)c1 (centres undefined) | 79 |
| CC(C(=O)NCC=C(c1ccc(Cl)cc1)c1ccc(Cl)cc1)c1ccc(NS(C)(=O)=O)c(F)c1 (centres undefined) | 29.6 |
| Cc1ccc(C(CCNC(=O)C(C)c2ccc(NS(C)(=O)=O)c(F)c2)c2ccc(F)cc2)cc1 (centres undefined) | 121 |
| CC(C(=O)NCC=C1c2ccccc2C=Cc2ccccc21)c1ccc(NS(C)(=O)=O)c(F)c1 (centres undefined) | 117 |
| Cc1ccc(CCCNC(=O)C(C)c2ccc(NS(C)(=O)=O)c(F)c2)cc1C (racemic) | 413 |

Biological target: T1, Transient receptor potential cation channel subfamily V member 1
Test: Antagonist activity at rat TRPV1 expressed in CHO cells by 45Ca2+ uptake assay
Conditions: not given

| Structure (SMILES) | Ki [nM] |
| --- | --- |
| COc1cc(C(C)(C)C(=O)NCc2ccc(C(C)(C)C)cc2)ccc1NS(C)(=O)=O | 707 |
| CC(C(=O)NCc1ccc(Br)cc1)c1ccc(NS(C)(=O)=O)c(F)c1 (centres undefined) | 250 |
| CC(C(=O)NCc1ccc(I)cc1)c1ccc(NS(C)(=O)=O)c(F)c1 (centres undefined) | 107 |
| COc1ccc(CNC(=O)C(C)c2ccc(NS(C)(=O)=O)c(F)c2)cc1 (centres undefined) | 5350 |
| Cc1ccc(CNC(=O)C(C)c2ccc(NS(C)(=O)=O)c(F)c2)cc1 (centres undefined) | 930 |
| CC(C(=O)NCc1ccc(C2CC2)cc1)c1ccc(NS(C)(=O)=O)c(F)c1 (centres undefined) | 55.5 |
| CC(C(=O)NCc1ccc(C2C=CCC2)cc1)c1ccc(NS(C)(=O)=O)c(F)c1 (centres undefined) | 15 |
| CC(C(=O)NCc1ccc(C2CCCC2)cc1)c1ccc(NS(C)(=O)=O)c(F)c1 (centres undefined) | 20.8 |
| CC(C(=O)NCc1ccc(C2CCCCC2)cc1)c1ccc(NS(C)(=O)=O)c(F)c1 (centres undefined) | 43 |
| CC(C(=O)NCc1ccc(C(C)(C)C)cc1Br)c1ccc(NS(C)(=O)=O)c(F)c1 (centres undefined) | 12.7 |
| CC(C(=O)NCc1ccc(C(C)(C)C)cc1C#N)c1ccc(NS(C)(=O)=O)c(F)c1 (centres undefined) | 40 |
| CC(C(=O)NCC1CC1(c1ccccc1)c1ccccc1)c1ccc(NS(C)(=O)=O)c(F)c1 (centres undefined) | 148 |
| CC(C(=O)NCCN(c1ccccc1)c1ccccc1)c1ccc(NS(C)(=O)=O)c(F)c1 (centres undefined) | 47 |
| Cc1ccc(C(CCNC(=O)C(C)c2ccc(NS(C)(=O)=O)c(F)c2)c2ccc(C)cc2)cc1 (centres undefined) | 32.1 |
| CC(C(=O)NCCC(c1ccc(F)cc1)c1ccc(F)cc1)c1ccc(NS(C)(=O)=O)c(F)c1 (centres undefined) | 24.8 |
| CC(C(=O)NCC=C(c1ccc(Cl)cc1)c1ccc(Cl)cc1)c1ccc(NS(C)(=O)=O)c(F)c1 (centres undefined) | 24.5 |
| Cc1ccc(C(CCNC(=O)C(C)c2ccc(NS(C)(=O)=O)c(F)c2)c2ccc(F)cc2)cc1 (centres undefined) | 31 |
| CC(C(=O)NCC=C1c2ccccc2C=Cc2ccccc21)c1ccc(NS(C)(=O)=O)c(F)c1 (centres undefined) | 163 |
| Cc1ccc(CCCNC(=O)C(C)c2ccc(NS(C)(=O)=O)c(F)c2)cc1C (racemic) | 97 |

Biological target: T1, Transient receptor potential cation channel subfamily V member 1
Test: Agonist activity at rat TRPV1 expressed in CHO cells by 45Ca2+ uptake assay
Type: functional, cell-based
Conditions: not given

| Structure (SMILES) | EC50 |
| --- | --- |
| CC(C)(C)c1ccc(CNC(=O)C(C)(C)c2ccc(NS(C)(=O)=O)cc2)cc1 | Not Active |
| CC(C)(C)c1ccc(CNC(=O)C2(c3ccc(NS(C)(=O)=O)cc3)CC2)cc1 | Not Active |
| CC(C)(C)c1ccc(CNC(=O)C(C)(C)c2ccc(NS(C)(=O)=O)c(F)c2)cc1 | Not Active |
| COc1cc(C(C)(C)C(=O)NCc2ccc(C(C)(C)C)cc2)ccc1NS(C)(=O)=O | Not Active |
| CC(C)(C)c1ccc(CNC(=O)C2(c3ccc(NS(C)(=O)=O)c(F)c3)CC2)cc1 | Not Active |
| COc1cc(C2(C(=O)NCc3ccc(C(C)(C)C)cc3)CC2)ccc1NS(C)(=O)=O | Not Active |
| CC(NC(=O)Cc1ccc(C(C)(C)C)cc1)c1ccc(NS(C)(=O)=O)c(F)c1 (centres undefined) | Not Active |
| CC(NC(=O)CCc1ccc(C(C)(C)C)cc1)c1ccc(NS(C)(=O)=O)c(F)c1 (centres undefined) | Not Active |
| CC(NC(=O)/C=C/c1ccc(C(C)(C)C)cc1)c1ccc(NS(C)(=O)=O)c(F)c1 (centres undefined) | Not Active |
| CC(C(=O)NCc1ccc(Cl)cc1)c1ccc(NS(C)(=O)=O)c(F)c1 (centres undefined) | Not Active |
| CC(C(=O)NCc1ccc(Br)cc1)c1ccc(NS(C)(=O)=O)c(F)c1 (centres undefined) | Not Active |
| CC(C(=O)NCc1ccc(I)cc1)c1ccc(NS(C)(=O)=O)c(F)c1 (centres undefined) | Not Active |
| CC(C(=O)NCc1ccc(Cl)c(Cl)c1)c1ccc(NS(C)(=O)=O)c(F)c1 (centres undefined) | Not Active |
| CC(C(=O)NCc1ccc(C(F)(F)F)cc1)c1ccc(NS(C)(=O)=O)c(F)c1 (centres undefined) | Not Active |
| COc1ccc(CNC(=O)C(C)c2ccc(NS(C)(=O)=O)c(F)c2)cc1 (centres undefined) | Not Active |
| Cc1ccc(CNC(=O)C(C)c2ccc(NS(C)(=O)=O)c(F)c2)cc1 (centres undefined) | Not Active |
| CC(C)c1ccc(CNC(=O)C(C)c2ccc(NS(C)(=O)=O)c(F)c2)cc1 (centres undefined) | Not Active |
| CC(C(=O)NCc1ccc(C2CC2)cc1)c1ccc(NS(C)(=O)=O)c(F)c1 (centres undefined) | Not Active |
| CC(C(=O)NCc1ccc(C2C=CCC2)cc1)c1ccc(NS(C)(=O)=O)c(F)c1 (centres undefined) | Not Active |
| CC(C(=O)NCc1ccc(C2CCCC2)cc1)c1ccc(NS(C)(=O)=O)c(F)c1 (centres undefined) | Not Active |
| CC(C(=O)NCc1ccc(C2CCCCC2)cc1)c1ccc(NS(C)(=O)=O)c(F)c1 (centres undefined) | Not Active |
| CC(C(=O)NCc1ccc(-c2ccccc2)cc1)c1ccc(NS(C)(=O)=O)c(F)c1 (centres undefined) | Not Active |
| CC(C(=O)NCc1ccc(C(C)(C)C)cc1Br)c1ccc(NS(C)(=O)=O)c(F)c1 (centres undefined) | Not Active |

| Structure (SMILES) | EC50 |
| --- | --- |
| CC(C(=O)NCc1ccc(C(C)(C)C)cc1C#N)c1ccc(NS(C)(=O)=O)c(F)c1 (centres undefined) | Not Active |
| CC(C(=O)NC1CCCc2ccccc21)c1ccc(NS(C)(=O)=O)c(F)c1 (centres undefined) | Not Active |
| CC(C(=O)NCCc1ccc(C(C)(C)C)cc1)c1ccc(NS(C)(=O)=O)c(F)c1 (centres undefined) | Not Active |
| Cc1ccc(CCCNC(=O)[C@H](C)c2ccc(NS(C)(=O)=O)c(F)c2)cc1C | Not Active |
| Cc1ccc(CCCNC(=O)[C@@H](C)c2ccc(NS(C)(=O)=O)c(F)c2)cc1C | Not Active |
| Cc1ccc(/C=C/CNC(=O)C(C)c2ccc(NS(C)(=O)=O)c(F)c2)cc1C (centres undefined) | Not Active |
| CC(C(=O)NC/C=C/c1ccc(Cl)cc1)c1ccc(NS(C)(=O)=O)c(F)c1 (centres undefined) | Not Active |
| CC(C(=O)NOCc1ccccc1)c1ccc(NS(C)(=O)=O)c(F)c1 (centres undefined) | Not Active |
| CC(C(=O)NC(c1ccccc1)c1ccccc1)c1ccc(NS(C)(=O)=O)c(F)c1 (centres undefined) | Not Active |
| CC(C(=O)NCC(c1ccccc1)c1ccccc1)c1ccc(NS(C)(=O)=O)c(F)c1 (centres undefined) | Not Active |
| CC(C(=O)NCCC(c1ccccc1)c1ccccc1)c1ccc(NS(C)(=O)=O)c(F)c1 (centres undefined) | Not Active |
| CC(C(=O)NCC1CC1(c1ccccc1)c1ccccc1)c1ccc(NS(C)(=O)=O)c(F)c1 (centres undefined) | Not Active |
| CC(C(=O)NCCN(c1ccccc1)c1ccccc1)c1ccc(NS(C)(=O)=O)c(F)c1 (centres undefined) | Not Active |
| Cc1ccc(C(CCNC(=O)C(C)c2ccc(NS(C)(=O)=O)c(F)c2)c2ccc(C)cc2)cc1 (centres undefined) | Not Active |
| Cc1ccc(C(=CCNC(=O)C(C)c2ccc(NS(C)(=O)=O)c(F)c2)c2ccc(C)cc2)cc1 (centres undefined) | Not Active |
| CC(C(=O)NCCC(c1ccc(F)cc1)c1ccc(F)cc1)c1ccc(NS(C)(=O)=O)c(F)c1 (centres undefined) | Not Active |
| CC(C(=O)NCC=C(c1ccc(F)cc1)c1ccc(F)cc1)c1ccc(NS(C)(=O)=O)c(F)c1 (centres undefined) | Not Active |
| CC(C(=O)NCC=C(c1ccc(Cl)cc1)c1ccc(Cl)cc1)c1ccc(NS(C)(=O)=O)c(F)c1 (centres undefined) | Not Active |
| Cc1ccc(C(CCNC(=O)C(C)c2ccc(NS(C)(=O)=O)c(F)c2)c2ccc(F)cc2)cc1 (centres undefined) | Not Active |
| CC(C(=O)NCC=C1c2ccccc2CCc2ccccc21)c1ccc(NS(C)(=O)=O)c(F)c1 (centres undefined) | Not Active |
| CC(C(=O)NCC=C1c2ccccc2C=Cc2ccccc21)c1ccc(NS(C)(=O)=O)c(F)c1 (centres undefined) | Not Active |
| Cc1ccc(CCCNC(=O)C(C)c2ccc(NS(C)(=O)=O)c(F)c2)cc1C (racemic) | Not Active |

Reference: ChEMBL document CHEMBL1938335, “2-(4-Methylsulfonylaminophenyl) propanamide TRPV1 antagonists: Structure-activity relationships in the B and C-regions” (Bioorg Med Chem, 2012)
